In series [1] the target is CD137 (Homo sapiens, UniProt Q07011+Q96NY8). The series is described as follows: HT1376/CD137 reporter coculture assay. Type of series: cell-based. As to conditions: 1:2 (BCY10918) vs 1:1 (BCY10572).
Series [2] can be described thus: Pharmacokinetics in Sprague-Dawley rats. Particulars: rat, in vivo, iv, 2 mg/kg.
The test system of series [3] is human PBMCs cocultured with HT1376. The series is described as follows: PBMC/HT1376 coculture cytokine secretion assay. Type of series: cell-based. Particulars: anti-CD3 stimulated PBMCs with HT1376. In short, it runs like this:
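Frozen healthy-donor human PBMCs were thawed, washed in PBS with benzonase and resuspended in RPMI with 10% heat-inactivated FBS, HEPES and glutamine. PBMCs (1 × 10^6/mL) were plated with tumor cells (1 × 10^5/mL) at 10:1, stimulated with soluble anti-CD3 OKT3 (100 ng/mL), and given diluted test compound. Incubation was 2 days at 37 °C, 5% CO2. Supernatant IFNγ and IL-2 were measured by Luminex; four-parameter fit, n = 3.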

Sequence of CD137 (Q07011 24-255): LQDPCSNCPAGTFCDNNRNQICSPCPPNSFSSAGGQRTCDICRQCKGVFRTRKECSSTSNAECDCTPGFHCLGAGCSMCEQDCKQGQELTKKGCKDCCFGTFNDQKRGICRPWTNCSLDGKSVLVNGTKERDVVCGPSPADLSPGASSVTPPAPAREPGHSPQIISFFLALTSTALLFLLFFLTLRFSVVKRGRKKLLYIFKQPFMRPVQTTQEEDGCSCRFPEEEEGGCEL
Sequence of CD137 (Q96NY8 32-510): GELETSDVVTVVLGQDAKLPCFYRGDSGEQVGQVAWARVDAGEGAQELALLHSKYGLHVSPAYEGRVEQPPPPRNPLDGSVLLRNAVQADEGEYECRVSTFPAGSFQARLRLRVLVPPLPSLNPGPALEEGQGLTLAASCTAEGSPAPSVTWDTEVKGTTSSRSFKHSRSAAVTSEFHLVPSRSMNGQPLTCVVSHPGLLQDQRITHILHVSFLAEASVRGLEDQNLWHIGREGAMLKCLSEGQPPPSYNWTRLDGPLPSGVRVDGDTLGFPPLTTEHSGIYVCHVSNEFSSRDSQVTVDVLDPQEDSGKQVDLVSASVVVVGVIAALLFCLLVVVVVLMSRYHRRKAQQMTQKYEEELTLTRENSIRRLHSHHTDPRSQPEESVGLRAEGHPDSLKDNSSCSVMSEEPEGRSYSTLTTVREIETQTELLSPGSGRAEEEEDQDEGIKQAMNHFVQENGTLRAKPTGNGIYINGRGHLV

On to `CCCC[C@@H]1NC(=O)[C@H](Cc2ccc(O)cc2)NC(=O)[C@@H]2CCCN2C(=O)[C@H](CC(=O)O)NC(=O)[C@H](C)NC(=O)[C@H](Cc2ccccc2)NC(=O)[C@@H]2CSCCC(=O)N3CN(CN(C3)C(=O)CCSC[C@@H](C(=O)N[C@@H](C)C(N)=O)NC1=O)C(=O)CCSC[C@H](NC(C)=O)C(=O)N[C@@H](CC(C)(C)C)C(=O)N1CCC[C@H]1C(=O)N[C@@H](CCC(=O)O)C(=O)N[C@H](CCCCNC(=O)CCc1cn(CCOCCOCCOCCOCCOCCOCCOCCOCCOCCOCCNC(=O)c3cc(C(=O)NCCOCCOCCOCCOCCOCCOCCOCCOCCOCCOCCn4cc(CCC(=O)NCCCC[C@H]5NC(=O)[C@H](CCC(=O)O)NC(=O)[C@@H]6CCCN6C(=O)[C@H](CC(C)(C)C)NC(=O)[C@@H](NC(C)=O)CSCCC(=O)N6CN7CN(C6)C(=O)CCSC[C@H](NC(=O)[C@H](Cc6ccc(O)cc6)NC(=O)[C@@H]6CCCN6C5=O)C(=O)N[C@@H](Cc5ccccc5)C(=O)N[C@@H](C)C(=O)N[C@@H](CC(=O)O)C(=O)N5CCC[C@H]5C(=O)N[C@@H](Cc5ccc(O)cc5)C(=O)N[C@@H](CCCC)C(=O)N[C@H](C(=O)N[C@@H](C)C(N)=O)CSCCC7=O)nn4)cc(C(=O)NCCOCCOCCOCCOCCOCCOCCOCCOCCOCCOCCn4cc(CCC(=O)N[C@H]5CSCCC(=O)N6CN7CN(C6)C(=O)CCSC[C@H](NC(=O)[C@@H](CC(=O)O)NC(=O)[C@H](Cc6cccc8ccccc68)NC(=O)[C@@H]6CCCN6C5=O)C(=O)N[C@@H](CCSC)C(=O)N[C@@H](CCCCNC(=N)N)C(=O)N[C@@H](CC(=O)O)C(=O)N[C@@H](Cc5c[nH]c6ccccc56)C(=O)N[C@@H](CO)C(=O)N[C@@H]([C@@H](C)O)C(=O)N5CCC[C@H]5C(=O)N5C[C@H](O)C[C@H]5C(=O)N[C@@H](Cc5c[nH]c6ccccc56)C(=O)N[C@H](C(N)=O)CSCCC7=O)nn4)c3)nn1)C(=O)N1CCC[C@H]1C(=O)N[C@@H](Cc1ccc(O)cc1)C(=O)N2` [BCY10918], for which, in series [1], the “improvement in EC50” value turned out to be 8.3 fold and the “improvement in Emax” value turned out to be 2.0 fold. In series [2], the half-life was 1.8 h.
For `CCCC[C@@H]1NC(=O)[C@H](Cc2ccc(O)cc2)NC(=O)[C@@H]2CCCN2C(=O)[C@H](CC(=O)O)NC(=O)[C@H](C)NC(=O)[C@H](Cc2ccccc2)NC(=O)[C@@H]2CSCCC(=O)N3CN(CN(C3)C(=O)CCSC[C@@H](C(=O)N[C@@H](CNC(=O)CCc3cn(CCOCCOCCOCCN(CCOCCOCCOCCC(=O)N[C@H]4CSCCC(=O)N5CN6CN(C5)C(=O)CCSC[C@H](NC(=O)[C@@H](CC(=O)O)NC(=O)[C@H](Cc5cccc7ccccc57)NC(=O)[C@@H]5CCCN5C4=O)C(=O)N[C@@H](CCSC)C(=O)N[C@@H](CCCCNC(=N)N)C(=O)N[C@@H](CC(=O)O)C(=O)N[C@@H](Cc4c[nH]c5ccccc45)C(=O)N[C@@H](CO)C(=O)N[C@@H]([C@@H](C)O)C(=O)N4CCC[C@H]4C(=O)N4C[C@H](O)C[C@H]4C(=O)N[C@@H](Cc4c[nH]c5ccccc45)C(=O)N[C@H](C(N)=O)CSCCC6=O)CCOCCOCCOCCn4cc(CCC(=O)NC[C@H](NC(=O)[C@@H]5CSCCC(=O)N6CN7CN(C6)C(=O)CCSC[C@H](NC(=O)[C@H](Cc6ccc(O)cc6)NC(=O)[C@@H]6CCCN6C(=O)[C@@H](C)NC(=O)[C@H](CCC(=O)O)NC(=O)[C@@H]6CCCN6C(=O)[C@H](CC(C)(C)C)NC(=O)[C@@H](NC(C)=O)CSCCC7=O)C(=O)N[C@@H](Cc6ccccc6)C(=O)N[C@@H](C)C(=O)N[C@@H](CC(=O)O)C(=O)N6CCC[C@H]6C(=O)N[C@@H](Cc6ccc(O)cc6)C(=O)N[C@@H](CCCC)C(=O)N5)C(N)=O)nn4)nn3)C(N)=O)NC1=O)C(=O)CCSC[C@H](NC(C)=O)C(=O)N[C@@H](CC(C)(C)C)C(=O)N1CCC[C@H]1C(=O)N[C@@H](CCC(=O)O)C(=O)N[C@H](C)C(=O)N1CCC[C@H]1C(=O)N[C@@H](Cc1ccc(O)cc1)C(=O)N2` [BCY11385], in series [3], the “secretion of proinflammatory cytokines IFNγ and IL-2” value is “dose-dependent increase”.

Values taken from PMC9340768 (Journal of Medicinal Chemistry, 2022).
